# A selection: hits, their analogues and other compounds. The true share with any hit is near 2.2%.
# IMP-1 inh-1: blocks Pseudomonas aeruginosa IMP-1 metallo-beta-lactamase; purified IMP-1, nitrocefin hydrolysis, epi-absorbance fluorescence; inhibition, % at 5.6 µM; actives 0.45% (n = 290,000); AID 1556;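 active means inhibition above the mean plus 3 SD of all compounds in the same screening run, cut at about 4.5% in these data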
#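 assay system = purified recombinant IMP-1 metallo-beta-lactamase enzyme | schedule = 15 min preincubation plus 25 min reaction at 25 °C | signal = Epi-absorbance fluorescence, 480 nm excitation, 530 nm emission | read-out basis = percent inhibition from optical density relative to buffer-blank wells | controls = IMP-1 with DMSO as 0%, enzyme-free DMSO as 100%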
# VIM-2 inh: inhibitors of Pseudomonas aeruginosa VIM-2 metallo-beta-lactamase; inhibition, % at 5.6 µM; purified VIM-2, nitrocefin hydrolysis, epi-absorbance fluorescence; actives 0.89% (n = 290,000);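 active means inhibition above the mean of all tested compounds plus 3 SD, cutoff set per screening run, cut at about 7.5% in these data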;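 further: red hydrolysis product quenches plate fluorescence so inhibitors raise well fluorescence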
# CR mimetic SO: yeast age-related superoxide inhibition as caloric restriction mimetic; S. cerevisiae aged cells, superoxide DHE fluorescence; active compounds read low; superoxide response (% of plate mean), % at 10 µM; actives 0.18% (n = 330,000);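 active means superoxide response under a set limit, about three screen SD below normal, cut at about 65% in these data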;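 further: yeast aged for seven days with compound at 30 °C before DHE staining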
# PHOSPHO1 block: blocks human PHOSPHO1 phosphatase activity | recombinant PHOSPHO1, absorbance phosphatase assay | inhibition, % at 13.3 µM | actives 1.1% (n = 290,000) | AID 1565; in the data active means inhibition above about 60%
# Target sequence (Q8TCT1 whole entry, looked up): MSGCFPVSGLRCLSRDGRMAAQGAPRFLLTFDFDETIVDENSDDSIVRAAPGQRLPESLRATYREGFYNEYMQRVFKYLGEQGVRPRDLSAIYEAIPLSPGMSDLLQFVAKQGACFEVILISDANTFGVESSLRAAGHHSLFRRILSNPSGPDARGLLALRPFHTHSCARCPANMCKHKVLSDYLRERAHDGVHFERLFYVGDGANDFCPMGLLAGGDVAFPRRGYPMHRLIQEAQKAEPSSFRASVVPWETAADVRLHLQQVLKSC
# PvdQ inh: blocks Pseudomonas aeruginosa PvdQ acylase activity; purified PvdQ acylase, fluorescence plate reader; inhibition, % at 10 µM; actives 0.063% (n = 340,000); AID 488965; in the data active means inhibition above about 30%, passing the limit was not always enough; inconclusive means no clear call, values can overlap the other calls
# IMP-1 inh-2: IMP-1 inhibition, counter-screen for VIM-2 inhibitors; shares compounds with VIM-2 inh; purified IMP-1, nitrocefin hydrolysis, epi-absorbance fluorescence; inhibition, % at 5.6 µM; 1,300 tested, under 10 active; call rule not given here
# VIM-2 FRET ctr: inhibits VIM-2 in FRET assay to exclude epi-absorbance artifacts. shares compounds with VIM-2 inh. purified VIM-2, CCF2 FRET substrate hydrolysis. inhibition, % at 5.6 µM. actives 23% (n = 1,300). AID 1857;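 active means inhibition above the mean of all tested compounds plus 3 SD, cut at about 19% in these data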
# TEM-1 counter: selectivity counter-screen for VIM-2 inhibitors: E. coli TEM-1 inhibitors; shares compounds with VIM-2 inh; Purified TEM-1, nitrocefin hydrolysis, epi-absorbance fluorescence; inhibition, % at 5.6 µM; actives 3% (n = 1,300);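 active means inhibition above that campaign's mean inhibition plus 3 SD, cut at about 0.46% in these data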
# Target sequence (P62593 whole entry, looked up): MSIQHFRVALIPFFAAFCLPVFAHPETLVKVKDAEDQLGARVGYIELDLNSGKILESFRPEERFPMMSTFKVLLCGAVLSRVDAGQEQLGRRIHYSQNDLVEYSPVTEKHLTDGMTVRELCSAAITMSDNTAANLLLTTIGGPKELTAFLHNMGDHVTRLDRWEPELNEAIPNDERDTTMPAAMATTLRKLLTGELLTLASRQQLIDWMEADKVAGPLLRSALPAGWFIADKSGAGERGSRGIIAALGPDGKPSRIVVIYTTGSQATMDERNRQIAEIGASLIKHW
# VIM-2 confirm 2: confirmation of P. aeruginosa VIM-2 metallo-beta-lactamase inhibitors. shares compounds with VIM-2 inh. purified VIM-2, nitrocefin hydrolysis, epi-absorbance. inhibition, % at 5.6 µM. actives 96% (n = 1,300);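 active means inhibition of the VIM-2 beta-lactamase enzyme above about 11% from the earlier first-round screen, limit read from the data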
# Hits are given with their value; 0 = inactive; ? = inconclusive; - = no result given.
SMILES,IMP-1 inh-1,VIM-2 inh,CR mimetic SO,PHOSPHO1 block,PvdQ inh,IMP-1 inh-2,VIM-2 FRET ctr,TEM-1 counter,VIM-2 confirm 2
Oc1ccc(/C=N/n2c(-c3ccccc3)n[nH]c2=S)cc1Br,0,0,0,0,0,-,-,-,-
Oc1c(Cl)cc(CN2CCCCC2)c2cccnc12,0,15,0,0,0,0,0,0,17
O=c1c2c3c(sc2n2c(=S)[nH]nc2n1Cc1ccccc1)CN(Cc1ccccc1)CC3,0,0,-,-,-,-,-,-,-
Oc1ccc(CN2CCN(c3ccccc3)CC2)c2cccnc12,0,0,0,0,0,-,-,-,-
CCn1c2ccc(C)cc2c2nnc(SCCN3CCCCC3)nc21,0,26.4,0,0,0,0,0,0,34.8
O=C(CSc1nnc(NC(=O)C2CC2)s1)NCc1ccccc1Cl,0,29.1,0,0,0,0,52.7,0,34.7
COC(=O)c1c(NC(=O)C(=O)NCCCN2CCOCC2)sc2c1CCCC2,0,12.8,0,0,0,0,0,0,18.9
CCc1cc(=O)oc2cc(OCC(=O)NCCCn3ccnc3)c(Cl)cc12,0,24,0,0,0,0,0,0,35
CC(C)Oc1cccc(C(=O)NC(=S)Nc2ccc(N3CCN(C)CC3)cc2)c1,0,56,0,0,0,0,0,0,70
CCCc1cc(=O)oc2c(C)c(OCC(=O)NC3CCN(Cc4ccccc4)CC3)ccc12,0,16,0,0,0,0,0,0,27
Oc1ccc(C2=Nn3c(nnc3-c3ccco3)SC2)cc1O,0,16.3,0,0,0,0,0,0,27.9
CCCc1cc(=O)oc2cc(OCC(=O)NCc3cccs3)ccc12,0,0,0,0,0,-,-,-,-
O=C(Nc1ccc(N2CCCCC2)cc1)c1cccnc1,0,0,0,0,0,-,-,-,-
CC(C)(C)c1ccc(C(=O)NC(=S)NCc2ccco2)cc1,0,0,0,0,0,-,-,-,-
Cc1nc(C)c(-c2csc(Nc3cccnc3)n2)s1,0,30.1,0,0,0,0,0,0,45.2
Cc1cc(OC(C)C(=O)NCCCn2ccnc2)c2c(C)cc(=O)oc2c1 (configuration not stated),0,28,0,0,0,0,0,0,39
O=C(O)c1ccccc1C(=O)O,-,-,0,-,0,-,-,-,-
Cc1nc2ncccn2c1-c1csc(Nc2ccc(O)cc2)n1,0,17,-,0,0,0,0,0,28
Cn1c(=O)[nH]c(=O)c2c1nc(NCCCn1ccnc1)n2CCOc1ccccc1,0,20.6,0,0,0,0,0,0,33.4
O=C(O)c1ccccc1C(=O)c1cccc2ccccc12,0,31,0,0,0,0,54,0,35
CC(C)(C)c1cc(C(=O)Nc2cccnc2)cc(C(=O)Nc2cccnc2)c1,0,0,0,0,0,-,-,-,-
O=C(CCCN1C(=O)S/C(=C/C=C/c2ccccc2)C1=O)Nc1ccc(C(=O)O)cc1,0,0,0,0,0,-,-,-,-
CC(C)NS(=O)(=O)c1ccc(NC(=O)C(C)OC(=O)C2CCC2)cc1 (configuration not stated),-,-,0,-,0,-,-,-,-
CC1CN(S(=O)(=O)c2cccc(C(=O)N(Cc3nnc(-c4ccccc4Cl)o3)C3CC3)c2)CC(C)O1 (configuration not stated),-,-,0,-,0,-,-,-,-
CCOC(=O)N1CCN(S(=O)(=O)c2ccc(C(=O)Nc3sc4c(c3C(=O)OC)CCN(C)C4)cc2)CC1,0,76.8,0,0,0,0,0,0,82.0
SMILES,IMP-1 inh-1,VIM-2 inh,CR mimetic SO,PHOSPHO1 block,PvdQ inh,IMP-1 inh-2,VIM-2 FRET ctr,TEM-1 counter,VIM-2 confirm 2
COc1cccc(NC(=S)NNC(=O)c2ccccc2OC(F)F)c1,0,0,0,0,0,-,-,-,-
CCc1c(C)c2ccc(O)c(CN(C)C)c2oc1=O,0,0,0,0,0,-,-,-,-
Cc1c(Br)c(O)c(Br)c(O)c1/C=N/n1c(-c2ccccc2)n[nH]c1=S,0,18.6,0,0,?,0,26.0,0,26.7
Cc1ccccc1-c1csc(N)n1,-,-,-,-,0,-,-,-,-
COc1ccc(-c2cc(=O)oc3c(O)c(O)ccc23)cc1,0,13,0,0,0,0,0,0,18
O=C(O)C=C1C2CC3CC(C2)CC1C3,0,0,0,0,0,-,-,-,-
Cc1cc(C)c2c(n1)nn1c(NCCCN(C)C)cc(C)nc21,0,19.2,0,0,0,0,0,0,30.8
CCc1nc(N2CCN(C(=O)c3ccco3)CC2)c2oc3ccccc3c2n1,0,33,0,0,0,0,0,0,41
COc1ccc(C2=Nn3c(nnc3-c3cccnc3)SC2)cc1,0,0,-,0,0,-,-,-,-
Cc1cc(NCCCn2ccnc2)n2ncc(-c3ccc(Cl)cc3)c2n1,0,34.9,0,0,0,0,0,0,49.5
COc1ccc2c(c1)oc(=O)c1ccccc12,0,8.3,0,0,0,0,0,0,15.1
COc1ccc([C@H]2CC(=O)C=C(c3cccc4c3Oc3ccccc3S4)C2)cc1OC,-,-,0,-,0,-,-,-,-
CCC(C)NC(=O)c1cc(Cl)c(NC(=O)C2=C(C)OCCS2)cc1OC (configuration not stated),0,0,0,0,0,-,-,-,-
COc1ccc(C(=O)N2CCN(c3ccccc3Cl)CC2)cc1S(=O)(=O)NC1CC1,-,-,0,-,0,-,-,-,-
CN1CCN(c2ccccc2NC(=O)c2sc3ccccc3c2Cl)CC1,0,16.0,0,0,0,0,0,0,39.5
CCCc1nn(C)c2c(=O)[nH]c(-c3cc(S(=O)(=O)N4CCN(C)CC4)ccc3OCC)nc12,0,17.4,0,0,0,0,0,0,25.5
COc1cc(CNCc2ccccn2)ccc1OCc1cccc(Cl)c1,0,12,0,0,0,0,0,0,29
O=C1CCCCCN1Cc1nnc(SCc2nc3ccccc3s2)n1-c1ccccn1,0,0,0,0,0,-,-,-,-
Cc1ccc(C2OCC(C)([N+](=O)[O-])CO2)cc1 (configuration not stated),-,-,-,-,0,-,-,-,-
O=C(NCCN1CCOCC1)C1CCN(c2ncnc3c2sc2cccc(F)c23)CC1,0,23,0,0,0,0,0,0,37
O=c1[nH]c(CN2CCN(c3ccc(F)cc3)CC2)nc2ccccc12,0,55,0,0,0,0,0,0,0

# Screening results from PubChem BioAssay.
